EBI2 antag = EBI2 (human) antagonism; inhibition, % at 5 µM; AID 651636; 360,000 compounds, 0.81% hits; EBI2 beta-arrestin recruitment, luminescence, 7a,25-OHC stimulated; in the data active = inhibition above about 38%;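 also: enzyme fragment complementation signal reports receptor beta-arrestin coupling in cells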
CXCR6 block = inhibitors of human CXCR6 receptor. CHO-K1 PathHunter CXCR6 beta-arrestin, luminescence. 360,000 compounds, 0.36% hits. O00574. inhibition, % at 20 µM. AID 602244; in the data active = inhibition above about 34%, passing the limit was not always enough;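 also: antagonist mode with CXCL16 agonist at 10 nM final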
APJ antag = APJ receptor antagonism. AID 2521. inhibition, % at 20 µM. 330,000 compounds, 0.32% hits. P35414. CHO-K1 APJ beta-arrestin complementation, luminescence;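 active = inhibition above about 40% at 20 µM, limit read from the data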;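 also: cells challenged with 10 nM apelin-13 agonist together with compound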
Target sequence (P35414 whole entry, looked up): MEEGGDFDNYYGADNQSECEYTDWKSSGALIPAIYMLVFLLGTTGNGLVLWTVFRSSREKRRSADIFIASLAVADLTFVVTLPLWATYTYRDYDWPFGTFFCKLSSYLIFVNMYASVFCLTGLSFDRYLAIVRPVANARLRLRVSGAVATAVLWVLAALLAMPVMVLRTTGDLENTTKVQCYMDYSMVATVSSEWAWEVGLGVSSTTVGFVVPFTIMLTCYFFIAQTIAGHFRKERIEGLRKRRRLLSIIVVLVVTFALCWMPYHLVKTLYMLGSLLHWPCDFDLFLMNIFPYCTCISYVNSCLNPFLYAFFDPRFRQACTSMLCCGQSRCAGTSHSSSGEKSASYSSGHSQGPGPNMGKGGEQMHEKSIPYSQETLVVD
APJ agonist = APJ receptor agonism; CHO-K1 APJ PathHunter beta-arrestin, luminescence; 0% DMSO wells, 100% apelin; 330,000 compounds, 0.11% hits; P35414; activation, % at 20 µM;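 active = activation more than six SD over the plate average, tested at 20 µM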
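Material: CHO-K1 APJ beta-arrestin complementation cell line; Input: cell density 1000 per well; Incubation: compound stimulation 90 min at 25 °C, detection 60 min; Signal: luminescence from split beta-galactosidase complementation, Galacton Star/Emerald II substrate; Controls: DMSO-only wells as negative, 10 nM Apelin-13 as positive control.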
HTR2A ag = agonists of mouse serotonin 5-HT2A receptor (HTR2A); P35363; CHO-K1 mHTR2A beta-arrestin complementation, luminescence; percent of 30 µM serotonin response; activation, % at 7.6 µM; 360,000 compounds, 0.66% hits;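 active = activation above a run cutoff, the mean activation of all tested compounds plus 3 SD, cut at about 14% in these data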
CCR6 antag = CCR6 (human) receptor antagonism; CHO-K1 CCR6 PathHunter beta-arrestin, luminescence, CCL20-stimulated; inhibition, % at 20 µM; 340,000 compounds, 0.49% hits;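 active = compounds whose inhibition of the agonist-driven luminescence signal at 20 µM reaches about 50%, limit read from the data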;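 also: cells stimulated with CCL20 at 14 nM final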
EBI2 antag conf = confirmation of human EBI2 receptor antagonists. shares compounds with EBI2 antag. EBI2 beta-arrestin luminescence, 7a,25-OHC antagonism. inhibition, % at 5 µM. 2,400 compounds, 29% hits. AID 651997;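 active = inhibition of at least 50%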
EBI2 agonist = EBI2 agonism counter-screen; EBI2-expressing cells, agonist mode, luminescence, 60 min; 0% vehicle, 100% 7α,25-dihydroxycholesterol control; activation, % at 5 µM; shares compounds with EBI2 antag; 2,400 tested, under 10 active;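 active = activation of at least 50%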
bGal cs = beta-galactosidase inhibition counter-screen. shares compounds with EBI2 antag. purified beta-galactosidase, luminescent Galacton Star, 15 min. inhibition, % at 5 µM. 2,400 compounds, 1% hits;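 active = replicate-average signal at least 3 plate SD below neutral wells, shown as high inhibition, flagging enzyme-inhibiting false positives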;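 also: higher means stronger loss of beta-gal luminescence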
Numbers stand for hits; i = inactive; nt = no result shown. Most compounds without a hit are left out; they make up all but 2.1% or so of the library.

SMILES	EBI2 antag	CXCR6 block	APJ antag	APJ agonist	HTR2A ag	CCR6 antag	EBI2 antag conf	EBI2 agonist	bGal cs
Cc1c(C(=O)Nc2ccccc2)sc2nc(-c3ccccc3)cn12	44	i	i	i	i	i	i	i	i
Cn1cc(C(=O)c2ccc(Cl)cc2)cc1-c1nc2ccccc2n1C	63.6	i	i	i	i	i	i	i	i
CC(C)C(NS(=O)(=O)c1ccccc1)C(=O)N1CCN(C(=O)c2ccco2)CC1 (stereo unspecified)	i	i	i	i	i	i	nt	nt	nt
COc1ccc(OCC(=O)N2CCN(c3nnc(-c4ccccc4)c4ccccc34)CC2)cc1	92	i	i	i	i	i	80	i	i
Oc1ccc2ccccc2c1N=Nc1ccccc1F	i	i	i	i	i	i	nt	nt	nt
COc1ccc(N2CCN(C(=O)c3ccc4[nH]c(C)c(C)c4c3)CC2)cc1	85	i	i	i	i	i	73	i	i
CCN(CC)C(=O)CSc1nc2c(sc(=S)n2-c2ccccc2)c(=O)n1Cc1ccco1	57	i	i	i	i	i	i	i	i
Cc1cc(C(=O)N2CCN(C/C=C/c3ccccc3)CC2)cs1	46	i	i	i	i	i	i	i	i
Cc1ccc(-c2nnc(N3CCN(C(=O)CN4C(=O)c5ccccc5C4=O)CC3)c3ccccc23)cc1	i	i	i	i	i	i	nt	nt	nt
COCCNC(=O)C1(C)CCCN(C(=O)c2ccc(F)cc2Cl)C1 (stereo unspecified)	i	i	nt	nt	i	nt	nt	nt	nt
C=CCC1(CC=C)CCCN1C(=O)C1CCC(=O)N(CCc2ccccc2)C1 (stereo unspecified)	45.5	i	i	i	i	i	i	i	i
COC(=O)C1CCN(C(=O)/C=C/c2ccc3c(c2)OCO3)CC1	57.4	i	i	i	i	i	i	i	i
O=C(NCc1ccc(Cl)nc1)c1csc(COCCO)n1	i	i	nt	nt	i	nt	nt	nt	nt
COc1ccc(NC(=O)CSc2ccccn2)cc1OC	i	i	i	i	i	i	nt	nt	nt
CCc1nnc(NC(=O)CCC(=O)N2CCN(Cc3ccc(Cl)cc3)CC2)s1	i	i	i	i	i	i	nt	nt	nt
Cc1noc(C)c1COC(=O)c1ccc(N(C)C)cc1	i	i	i	i	i	i	nt	nt	nt
CC(=O)c1ccc(N=Nc2ccc(C)cc2)cc1	i	i	i	i	i	i	nt	nt	nt
CC(C)Oc1cc(F)ccc1-c1cc(C(=O)Nc2ccc(C(C)C)cc2)[nH]n1	54	i	nt	nt	i	nt	i	i	i
CCc1ccc(NC(=S)Nc2cccc(OC)c2)cc1	49.8	i	i	i	i	i	i	i	i
COc1ccc(CCN2CC(C(=O)N(C)Cc3ccc(C)o3)CCC2=O)cc1 (stereo unspecified)	45.3	i	i	i	i	i	i	i	i
COC(=O)c1ccc(C2C(Oc3ccccc3)C(=O)N2CCc2ccc(F)cc2)cc1 (stereo unspecified)	53	i	i	i	i	i	i	i	i
CC(C)(CO)NCc1ccc(Br)cc1	i	i	i	i	i	i	nt	nt	nt
Cc1ccc([N+](=O)[O-])cc1NC(=O)C(C)NS(=O)(=O)c1ccc(F)cc1 (stereo unspecified)	i	i	i	i	i	i	nt	nt	nt
Cc1ccsc1/C=N/NC(=O)CNC(=O)c1ccco1	i	i	i	i	i	i	nt	nt	nt
CC(=O)N(C)c1ccc(NC(=S)Nc2ccc(C(C)C)cc2)cc1	52	i	i	i	i	i	i	i	i
SMILES	EBI2 antag	CXCR6 block	APJ antag	APJ agonist	HTR2A ag	CCR6 antag	EBI2 antag conf	EBI2 agonist	bGal cs
CCOC(=O)c1c(NC(=O)CS(=O)(=O)c2cn(CC)c3ccccc23)sc2c1CCCCC2	57	i	i	i	i	i	i	i	i
COc1ccc(CCN2CC(C(=O)OCC(=O)N(C)CC(=O)Nc3ccccc3Cl)CC2=O)cc1OC (stereo unspecified)	i	i	nt	nt	i	i	nt	nt	nt
c1ccc(-c2c(-c3ccccc3)n(Cc3ccco3)c3ncnc(NCCCn4ccnc4)c23)cc1	i	i	i	i	i	i	nt	nt	nt
O=C(NC1CCCCC1)C(c1ccc(C(F)(F)F)cc1)n1c(=O)c(-c2cc3ccccc3[nH]2)nc2ccccc21 (stereo unspecified)	i	nt	nt	nt	i	nt	nt	nt	nt
COc1ccc(-c2ccc3c(c2)S(=O)(=O)c2cccc(C(=O)O)c2C3=O)cc1OC	i	i	i	i	i	i	nt	nt	nt
CCOc1cc(/C=N/NC(=O)c2ccc(NC(=O)C3CC3)cc2)ccc1O	i	i	i	i	i	i	nt	nt	nt
CCOC(=O)N1CCN(C(=O)/C=C/c2ccc3c(c2)OCO3)CC1	59.3	i	i	i	i	i	61.3	i	i
CC1(C)C2CCC1(C)C(NC(=O)/C=C/c1ccccc1)C2 (stereo unspecified)	46	i	i	i	i	i	i	i	i
Cc1ccc2oc(=O)c3cnn(CC(=O)N4CCCc5ccccc54)c3c2c1	53	i	i	i	i	i	i	i	i
O=C1C=C(c2ccc(-c3ccccc3)c(F)c2)C[C@@H](c2ccc(Cl)cc2)C1	i	i	i	i	i	i	nt	nt	nt
O=C(COC(=O)CCc1nc2ccccc2c(=O)[nH]1)Nc1ccc(OC(F)(F)F)cc1	i	i	i	i	i	i	nt	nt	nt
O=C(CCS(=O)(=O)c1ccccc1Cl)NCCC1=CCCCC1	i	i	i	i	i	i	nt	nt	nt
CC1(C(=O)Nc2ccc3c(c2)OCCO3)CC1(Cl)Cl (stereo unspecified)	i	i	i	i	i	i	nt	nt	nt
CCN(CC)c1ccc(NC(=O)/C=C\c2ccccc2Cl)cc1	49	i	i	i	i	i	i	i	i
Cc1ccc(SCC(=O)NCCC2=CCCCC2)cc1	38	i	i	i	i	i	i	i	i
CCn1nc(NC(=O)C(C)C)c2cc3ccc(C)cc3nc21	i	i	i	i	i	i	nt	nt	nt
CCOC(=O)C1CCN(C2=NC(=O)/C(=C/c3ccc(Cl)cc3)S2)CC1	86.7	i	i	i	i	i	65.9	i	i
CN(C(=O)c1cccc(Nc2ccc(-c3ccc4c(c3)OCCO4)nn2)c1)C1CCCCC1	41.9	i	i	i	i	i	i	i	i
CN(CCc1cnn(C)c1)C(=O)C1CCC(=O)N(CC2CCCCC2)C1 (stereo unspecified)	i	i	i	i	i	i	nt	nt	nt

From PubChem BioAssay
